Screens: PubChem BioAssay, several laboratories
RGS4 act – potentiators or activators of RGS4; B-score at 10 µM; hit rate 0.92% among 310,000; HEK293 M3R/inducible RGS4, carbachol calcium flux Fluo4; active compounds read low;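 active means B-score of the integrated calcium signal more than 4 SD below the library mean, with starting fluorescence not abnormally high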;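 further: negative B-score means reduced calcium response which marks RGS4 activation or potentiation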
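System – HEK293 FlpIn-TREx cells, stable M3R, doxycycline-inducible RGS4 · Reagent – ECmax carbachol challenge · Times – compound preincubation 20 min at room temperature before agonist · Technique – Fluo4 fluorescence kinetic imaging of calcium · Measure – B score of integrated Fluo4 ratio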
Hep lipid drop – modulators of hepatic lipid droplet formation; hit rate 0.4% among 240,000; inhibition, % at 6.5 µM; AML12 mouse hepatocytes, oleate lipid droplets, BODIPY imaging; AID 1656;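 active means lipid droplet intensity inhibited by at least 50%, with more than 500 cells counted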
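material = mouse AML12 hepatocyte cell line, fixed after treatment | also added = 100 µM oleic acid challenge | doses = compound at 6.5 µM only | schedule = overnight exposure | technique = Image-based BODIPY and DAPI two-channel analysis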
MrgX1 PAM – allosterically activates human MrgX1 receptor signaling; Q96LB2; MrgX1-HEK293, Fluo-4 calcium flux, FDSS; active compounds read high; B-score at 10 µM; hit rate 0.63% among 310,000; AID 588675;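 active means plate-corrected calcium response at least 3 library SD above typical, normal starting fluorescence, not activating the receptor alone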;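 further: compound read alongside a low EC10 to EC30 dose of BAM8-22 agonist; peak minus trough fluorescence over baseline measured at the second addition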
Target sequence (Q96LB2 whole entry, looked up): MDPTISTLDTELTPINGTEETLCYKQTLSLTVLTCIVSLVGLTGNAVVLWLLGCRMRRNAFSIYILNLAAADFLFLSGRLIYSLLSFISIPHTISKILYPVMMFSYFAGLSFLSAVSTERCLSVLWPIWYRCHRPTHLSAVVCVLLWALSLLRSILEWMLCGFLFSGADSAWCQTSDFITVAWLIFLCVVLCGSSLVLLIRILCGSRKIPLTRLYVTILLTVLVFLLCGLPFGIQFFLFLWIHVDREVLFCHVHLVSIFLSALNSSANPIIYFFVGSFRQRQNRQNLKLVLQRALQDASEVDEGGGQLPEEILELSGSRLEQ
MrgX1 antag – antagonists of human MrgX1 receptor; MRGX1-HEK293 calcium flux, Fluo-4, BAM8-22 antagonism; active compounds read low; B-score at 10 µM; hit rate 1.3% among 310,000; AID 588676;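 active means calcium-response B-score plate-corrected more than 3 library SD below zero, starting fluorescence within 5 deviations, no agonist response on first addition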;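 further: peak minus trough fluorescence over baseline after final BAM8-22 challenge near maximal dose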
MrgX1 agonist – agonists of human MrgX1 receptor. MrgX1-HEK293 cells, Fluo-4 calcium fluorescence, agonist mode; active compounds read high. hit rate 0.44% among 310,000. B-score at 10 µM;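 active means calcium response B-score plate-corrected fluorescence ratio at least 3 library SD, with starting fluorescence B-score inside 5 SD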
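times = overnight plating, then 30 min 37 °C plus 30 min room-temperature dye loading | assay system = stable human MrgX1 HEK293 cell line | input = fifteen thousand cells per well | signal = kinetic calcium dye fluorescence, Fluo-4 NW | dosing = compound delivered in addition one of three | read-out = B-scored fluorescence response ratio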
RGS4 inh – inhibitors of human RGS4. HEK293 M3R/RGS4 inducible, Fluo-4 calcium flux; active compounds read high; triggered by carbachol at its EC20. B-score at 10 µM. hit rate 0.45% among 310,000. AID 463165;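 active means B-score, a plate-corrected calcium signal, over three deviations above library mean, with baseline fluorescence within five deviations of library mean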;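 further: RGS4 expression induced by doxycycline in cells with stable M3 receptor; B-score is computed from the integrated fluorescence ratio over baseline after carbachol; higher B-score means a larger calcium signal and so more RGS4 inhibition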
Target sequence (P49798 whole entry, looked up): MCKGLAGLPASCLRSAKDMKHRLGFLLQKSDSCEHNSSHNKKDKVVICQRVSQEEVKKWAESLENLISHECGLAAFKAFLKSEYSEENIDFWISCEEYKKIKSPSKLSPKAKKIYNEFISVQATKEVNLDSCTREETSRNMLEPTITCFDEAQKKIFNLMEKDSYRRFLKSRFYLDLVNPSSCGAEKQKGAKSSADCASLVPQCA
MrgX1 ag confirm – confirmation of human MrgX1 receptor agonists; activation, % at 10 µM; hit rate 78% among 600; AID 602412; shares compounds with MrgX1 agonist; MrgX1-HEK293, Fluo-4 calcium fluorescence, FDSS;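 active means calcium signal rise, corrected for plate position, at least 3 library SD high, with starting brightness within 5 such deviations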; further: reference of the scale not given here
HEK293 Ca flux – MrgX1 antagonist counter-screen hit in parental HEK293 cells; shares compounds with MrgX1 antag; Fluo-4 calcium fluorescence, FDSS; fluorescence ratio F(max-min)/F0 at 10 µM; hit rate 2% among 4,000; AID 624111;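 active means duplicate-averaged calcium fluorescence ratio at least three times the standard deviation of buffer wells, a nonspecific response in parental cells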
HEK293 Ca counter – MrgX1 allosteric activator counter-screen hit in parental HEK293 cells | shares compounds with MrgX1 antag | parental HEK293 calcium flux, Fluo-4 fluorescence ratio; active compounds read high | fluorescence ratio F(max-min)/F0 at 10 µM | hit rate 0.4% among 4,000 | AID 624114;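 active means calcium fluorescence ratio, averaged over duplicates, at least 3 SD of the buffer-well ratio, meaning a nonspecific response in receptor-free cells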;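 further: untransfected parental HEK293 lacking MrgX1 used as counterscreen for MrgX1 allosteric activators; fluorescence change taken during the second addition on a kinetic imager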
HEK293 Ca cntr2 – activity in parental HEK293 cells lacking MrgX1 receptor; shares compounds with MrgX1 antag; Fluo-4 calcium fluorescence (FDSS); active compounds read high; fluorescence ratio F(max-min)/F0 at 10 µM; hit rate 8.7% among 4,000;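 active means calcium fluorescence ratio at least three times the spread of buffer wells, meaning a non-specific response in parental cells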
Of the large screens only hits and unclear results are named; the others gave an inactive call (follow-up assays come after a bar, where shown). Sampled rows, rich in hits. Any-hit rate of the full collection: about 3.8%.

COc1ccc(-c2csc(NC(=O)CCN3C(=O)C4CC=CCC4C3=O)n2)cc1OC (stereo not drawn)	RGS4 act -7.3, MrgX1 agonist 45 (no result: Hep lipid drop) | MrgX1 ag confirm inactive | HEK293 Ca flux inactive | HEK293 Ca counter inactive | HEK293 Ca cntr2 inactive
Cc1ccc(-c2n[nH]c(=O)c3ccccc23)cc1S(=O)(=O)Nc1ccccc1	MrgX1 agonist 30 | MrgX1 ag confirm 206% | HEK293 Ca flux inactive | HEK293 Ca counter inactive | HEK293 Ca cntr2 45
Cc1cc(C)n(-c2ccc(NC(=O)C3CCCCN3C(=O)c3ccc(C)s3)cc2)n1 (stereo not drawn)	none
Nc1c([N+](=O)[O-])cnnc1-c1ccccc1	none
CCc1ccc(-c2csc3ncn(Cc4ccc(C(=O)O)cc4)c(=O)c23)cc1	MrgX1 agonist 31 | MrgX1 ag confirm 149% | HEK293 Ca flux inactive | HEK293 Ca counter inactive | HEK293 Ca cntr2 inactive
Cc1cc(Nc2cc(Cl)cc(Cl)c2)nc(N)n1	MrgX1 agonist 40 | MrgX1 ag confirm 243% | HEK293 Ca flux inactive | HEK293 Ca counter inactive | HEK293 Ca cntr2 inactive
CSc1ncccc1C(=O)NCCc1ccc(S(N)(=O)=O)cc1	MrgX1 agonist 33 | MrgX1 ag confirm inactive | HEK293 Ca flux inactive | HEK293 Ca counter inactive | HEK293 Ca cntr2 inactive
Oc1ccc(N=Nc2n[nH]c(-c3ccc(Cl)cc3)n2)cc1	none (no result: Hep lipid drop)
Cc1cc(NCc2ccccc2)nc2ccccc12	MrgX1 agonist 83 | MrgX1 ag confirm 293% | HEK293 Ca flux inactive | HEK293 Ca counter inactive | HEK293 Ca cntr2 inactive
CC1=CC(=O)C=C(C)C1=NOC(=O)c1cccc([N+](=O)[O-])c1	none
CN(CC(=O)Nc1cccc(F)c1)C(=O)c1ccc(N2CCOCC2)c([N+](=O)[O-])c1	none
O=C(O)c1ccc(-c2ccc(/C=c3/sc4nc5ccccc5n4c3=O)o2)cc1Cl	MrgX1 agonist 81 | MrgX1 ag confirm 465% | HEK293 Ca flux 0.13 | HEK293 Ca counter inactive | HEK293 Ca cntr2 104
Cc1cc(C)cc(N/C(N)=N/c2nc(C)cc(C)n2)c1	MrgX1 agonist 33 | MrgX1 ag confirm 132% | HEK293 Ca flux inactive | HEK293 Ca counter inactive | HEK293 Ca cntr2 inactive
Cc1cc(C)nc(/N=C(\N)Nc2ccc(C(C)C)cc2)n1	MrgX1 agonist 32 | MrgX1 ag confirm 119% | HEK293 Ca flux inactive | HEK293 Ca counter inactive | HEK293 Ca cntr2 inactive
CC(=O)Nc1ccc2nc(NC(=O)C(Cl)(Cl)Cl)sc2c1	MrgX1 agonist 29 | MrgX1 ag confirm 162% | HEK293 Ca flux inactive | HEK293 Ca counter inactive | HEK293 Ca cntr2 inactive
Oc1ccccc1-c1nnc2n1CCCCC2	MrgX1 agonist 27 | MrgX1 ag confirm inactive | HEK293 Ca flux inactive | HEK293 Ca counter inactive | HEK293 Ca cntr2 inactive
CCn1c(Cc2ccccc2)nnc1SCC(=O)N1CCCC1=O	none
Cc1ccc(N/C(N)=N/c2nc(C)cc(C)n2)cc1	MrgX1 agonist 124 | MrgX1 ag confirm 432% | HEK293 Ca flux inactive | HEK293 Ca counter inactive | HEK293 Ca cntr2 97
COc1ccc(C(C(=O)NC2CCCC2)N(C(=O)c2ccco2)c2cc3c(cc2C(C)=O)OCO3)cc1 (stereo not drawn)	none
COc1ccc(-c2csc(NC(=O)CS(=O)(=O)c3ccc(F)cc3)n2)cc1OC	MrgX1 agonist 55 (no result: Hep lipid drop) | MrgX1 ag confirm inactive | HEK293 Ca flux inactive | HEK293 Ca counter inactive | HEK293 Ca cntr2 inactive
O=C(CC(C(=O)O)c1ccc(Cl)cc1)c1ccc(Cl)c(Cl)c1 (stereo not drawn)	none
O=C(Cn1cnc2ccccc2c1=O)Nc1ccc(N2CCOCC2)cc1	none
CCCOc1cc(N)ccc1C(=O)OCCN(CC)CC	none (no result: RGS4 act, Hep lipid drop, RGS4 inh)
